Measurements from different studies.
pEC50: −log10 of the molar value.
Observed: cell growth or viability

The inhibition of NCCC(=O)Nc1ccccc1/N=c1\cc(-c2ccc3c(c2)OCCO3)oc2cc(F)ccc12 is reported as -8.9% (A549; CCK-8; 1 µM).
For CCCCCCCCCCCCCCCCCCOc1ccc(CC(=O)OCCC[N+](C)(C)C)cc1, the inhibition was 21.6% (NCI-H522; SRB; 10 µM).
For COCCC(=O)Nc1ccccc1/N=c1\cc(-c2ccc3c(c2)OCO3)oc2ccccc12, the inhibition was 4.66% (A549; CCK-8; 1 µM).
For CCCCCCCCCCCCCCCCCCOc1ccc(CC(=O)OCC[N+](C)(C)C)cc1, the inhibition was 4.28% (NCI-H522; SRB; 10 µM).
With Cc1nc(Nc2ncc(C(=O)Nc3c(C)cccc3Cl)s2)cc(N2CC[C@H](O)C2)n1 the inhibition was 91% (WSU-NHL; ATP luminescence; 10 µM; 72 h).
COc1ccc2/c(=N/c3ccccc3NC(=O)CN)cc(-c3ccc4c(c3)OCCO4)oc2c1 gave an inhibition of 0.19% (A549; CCK-8; 1 µM).
CCCS(=O)(=O)Oc1cc(C=NNC(=O)c2nc3ccccc3s2)ccc1OC has a cell death of 33% (PC-3; MTT; 100 µM; 48 h).
The pEC50 of C[C@H](Nc1ccc2c(c1)OCCn1cc(N3C(=O)OC[C@H]3C(F)F)nc1-2)C(N)=O is reported as 9.52 (NCI-H1048; ATP luminescence; 5 days).
With Oc1cccc(-c2nc(N3CCOCC3)c3oc4ncccc4c3n2)c1 the inhibition was 20.4% (A549; CCK-8; 1 µM).
CCCCCCCCCCCCCCCCCCOc1ccccc1CC(=O)OCCC[N+](C)(C)C has an inhibition of 63.7% (NCI-H522; SRB; 10 µM).
COc1cc(C=NNC(=O)c2nc3ccccc3s2)ccc1O has a cell death of 29.4% (PC-3; MTT; 100 µM; 48 h).
With CCCCCCCCCCCCCCCCCCOc1ccccc1CC(=O)OCC[N+](CC)(CC)CC the inhibition was 89.5% (NCI-H522; SRB; 10 µM).
The GI50 of CN(C)CCNC(=O)c1ccc(-c2nc3ccc4[nH]ncc4c3c3c2CCCC3)cc1 is reported as 149 nM (EOL1; 72 h).
The cell death of COc1ccc(C=NNC(=O)c2nc3ccccc3s2)cc1O is reported as 25.1% (PC-3; MTT; 100 µM; 48 h).
With CCCCCCCCCCCCCCCCCCOc1ccc(CC(=O)OCC[N+](CC)(CC)CC)cc1 the inhibition was 26.6% (NCI-H522; SRB; 10 µM).
With CN(C)CCNC(=O)c1ccc(-c2nc3ccc4[nH]ncc4c3c3c2CCCCC3)c(F)c1 the GI50 was 52 nM (EOL1; 72 h).
With CCCCCCCCCCCCCCCCCCOc1cccc(CC(=O)OCC[N+](CC)(CC)CC)c1 the inhibition was 61.5% (NCI-H522; SRB; 10 µM).
The inhibition of NCC(=O)Nc1ccccc1/N=c1\cc(-c2ccc3c(c2)OCCO3)oc2ccccc12 is reported as -0.04% (A549; CCK-8; 1 µM).
For C=C(NC(=O)C(=C)NC(=O)c1csc(C2=N[C@@H]3c4csc(n4)[C@H]4NC(=O)c5csc(n5)[C@H]([C@](C)(O)[C@@H](C)O)NC(=O)[C@H]5CSC(=N5)/C(=C/C)NC(=O)[C@H]([C@@H](C)O)NC(=O)c5csc(n5)[C@]3(CC2)NC(=O)[C@H](C)NC(=O)C(=C)NC(=O)[C@H](C)NC(=O)[C@H]([C@@H](C)CC)N[C@@H]2C=Cc3c([C@H](C)O)cc(nc3[C@H]2O)C(=O)O[C@@H]4C)n1)C(N)=O, the pEC50 was 6.05 (U-251).
CN(C)CCNC(=O)c1ccc(-c2nc3ccc4[nH]ncc4c3c3c2CCCC3)c(F)c1 gave a GI50 of 42 nM (EOL1; 72 h).
With CCCCCCCCCCCCCCCCCCOCC(COP(=O)([O-])OCC[N+](C)(C)C)OC (stereo not shown) the inhibition was 27% (NCI-H522; SRB; 10 µM).
Cc1n[nH]c2ccc3nc(-c4ccc(C(=O)NCCN(C)C)cc4)c4c(c3c12)CCCC4 has a GI50 of 37 nM (EOL1; 72 h).
For CCCCCCCCCCCCCCCCCCOc1ccc(CC(=O)OCC[N+]2(C)CCCC2)cc1, the inhibition was 3.23% (NCI-H522; SRB; 10 µM).
NC(=O)C1CCCN1C(=O)Nc1ccccc1/N=c1\cc(-c2ccc3c(c2)OCCO3)oc2cc(F)ccc12 (stereo not shown) has an inhibition of -1.31% (A549; CCK-8; 1 µM).
With CC(C)(C)c1cc(NC(=O)Nc2ccc(-c3cn4c(n3)sc3cc(OCCN5CCOCC5)ccc34)cc2)no1 the GI50 was less than 0.1 nM (EOL1; 72 h).
